Source: PubChem BioAssay
Only some compounds are listed: those with a hit (about 2.7% of all), similar ones and a draw of the others.
Yeast growth inh = growth inhibitors of yeast BB579 in restrictive medium, primary screen, yeast lifespan-shortening project, S. cerevisiae. OD615, 48 h. inhibition, % at 10 µM. hit rate 0.51% among 140,000;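 active means inhibition above a set limit, 3 SD over the mean compound inhibition, cut at about 44% in these data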
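Assay system: S. cerevisiae DeaD strain BB579 yeast. Medium: CSMM-D restrictive synthetic medium containing dextrose (glucose). Times: 4 h cell preincubation, 48 h compound exposure, 30 °C humidified. Signal: OD615 turbidity measurement. Benchmarks: positive control amphotericin B 10 µg/mL.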
Yeast lifespan up = compounds extending yeast replicative lifespan, primary screen, S. cerevisiae, OD615; hit rate 0.68% among 130,000; inhibition of the nicotinamide effect, % at 10 µM; AID 775, 2007; S. cerevisiae growth with nicotinamide; deaD strain in restrictive glucose medium;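 active means inhibition above a set limit, placed 3 SD over the median of all compounds, cut at about 26% in these data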
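System: Modified budding yeast, DeaD strain | Buffer or medium: Restrictive glucose medium | Also added: 1.5 mM nicotinamide | Doses: 10 µM single point, 0.25% DMSO | Schedule: 48 h compound exposure at 30 °C, humidified | Detection: Absorbance at 615 nm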
SDO1 yeast rescue = growth rescue of sdo1-depleted yeast, primary screen, S. cerevisiae, bone marrow failure model; z-score at 10 µM; hit rate 0.21% among 140,000; AID 817, 2007; S. cerevisiae sdo1-depleted JHY4D growth rescue, OD600 30 h; hits give high values; pdr5 snq2 efflux-pump mutant strain;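 active means z-score above 3 at both the 24 hr and the 30 hr optical density reads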
RAM network inh = inhibitors of the yeast RAM network, primary screen, dse1pr::URA3 reporter, 5-FOA selection; inhibition, % at 50 µM; AID 868, 2007; S. cerevisiae dse1pr::URA3 reporter, 5-FOA growth OD615, 2 d; analog-sensitive cbk1-as2 kinase mutant strain; hit rate 1.8% among 190,000;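 active means inhibition above a set limit, 3 SD over mean compound inhibition, cut at about 8.4% in these data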;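 further: inhibition rescues growth on 5-FOA so higher OD means more RAM inhibition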
Large screens that a line does not name were inactive.

COc1ccc(/C(C)=N/NC(=O)c2ccc(CSc3cccc4cccnc34)cc2)cc1OC	Yeast growth inh 71
Cc1cc(S(=O)(=O)N2CCN(c3c(C)cccc3C)CC2)ccc1F	RAM network inh 10.2
COc1cccc(OCCNc2cc(N3CCCCC3)ccc2[N+](=O)[O-])c1	RAM network inh 10
COc1ccccc1NC(=O)C(=O)NCc1ccccc1Cl	RAM network inh 8.7
COc1cccc(N/C(SC)=C(/C#N)C(=O)NCc2cccs2)c1	none (no result: Yeast growth inh, Yeast lifespan up, SDO1 yeast rescue)
Cc1cccc(OCc2nc3c4c(ncn3n2)-c2ccccc2CC42CCCC2)c1	RAM network inh 9.2
CN(C)/C=N/c1nc2nccc(-c3ccccc3)n2n1	none (no result: Yeast growth inh, Yeast lifespan up, SDO1 yeast rescue)
Cc1c(-c2ccccc2)oc2c(C(=O)N3CCN(c4ccc([N+](=O)[O-])cc4)CC3)cccc2c1=O	none
COc1ccc(N(CC(=O)NC2CCCC2)C(=O)Cn2nnc(-c3ccc(C)cc3)n2)cc1OC	none
COc1ccccc1CNC(=O)c1ccc(-c2ccccc2Cl)o1	RAM network inh 10.0
CCN(CC)CCOc1ncnc2c1oc1ccccc12	none
CCS(=O)(=O)c1ccc2oc(SCC(=O)NCCc3ccc(F)cc3)nc2c1	none (no result: Yeast growth inh, Yeast lifespan up, SDO1 yeast rescue)
O=C(CN(CCO)c1ccccc1)Nc1ccc(Cl)c(S(=O)(=O)N2CCOCC2)c1	none (no result: Yeast growth inh, Yeast lifespan up, SDO1 yeast rescue)
O=C(NC1CCCCC1)Oc1cccc2ccccc12	none (no result: Yeast growth inh, Yeast lifespan up, SDO1 yeast rescue)
O=C1NC(=S)S/C1=C\c1ccc(SCc2ccccc2)o1	RAM network inh 10
CCOC(=O)c1sc(NC(C)=O)c(C(=O)OCC)c1C	none
CCOC(=O)C1CCN(C(=O)COc2ccc(N(C)S(=O)(=O)c3ccc(C)cc3)cc2)CC1	none (no result: Yeast growth inh, Yeast lifespan up, SDO1 yeast rescue)
Cc1ccc(Oc2cc(NC(=O)CCCn3nc([N+](=O)[O-])c(Cl)c3C)cc([N+](=O)[O-])c2)cc1	none
CC(=O)c1ccccc1N(C(=O)c1ccco1)C(C(=O)NC1CCCC1)c1ccc(N2CCOCC2)cc1 (stereo not drawn)	none (no result: Yeast growth inh, Yeast lifespan up, SDO1 yeast rescue)
CN(C)/C=C(/C(=O)c1ccc(Cl)cc1Cl)S(=O)(=O)c1ccc(Cl)cc1	Yeast lifespan up 69.1
COc1ccc(OCCNc2cc(N3CCCCC3)ccc2[N+](=O)[O-])cc1	RAM network inh 11
Cc1ccccc1N(CC(=O)Nc1ccccc1C(=O)O)S(C)(=O)=O	none
CCCn1c(=O)c(C(=O)NCc2ccco2)c(O)c2ccccc21	none (no result: Yeast growth inh, Yeast lifespan up, SDO1 yeast rescue)
CCCNC(=O)Cn1c(=O)/c(=C\c2ccc(-c3ccc([N+](=O)[O-])cc3)o2)s/c1=C\C(=O)C(C)(C)C	RAM network inh 9.7
CCCCCCCCCCC(=O)NNC(=O)c1c(O)c2ccccc2n(CC)c1=O	RAM network inh 8.8 (no result: Yeast growth inh, Yeast lifespan up, SDO1 yeast rescue)
O=C(CSc1nnc(COc2ccccc2)o1)NCCc1ccccc1	none
Cc1ccc(C(=O)Nc2cc3ccccc3oc2=O)cc1	none (no result: Yeast growth inh, Yeast lifespan up, SDO1 yeast rescue)
COc1ccccc1-c1cc(C(=O)N2CCN(c3ccc(F)cc3)CC2)no1	RAM network inh 9.4
Cc1ccc(S(=O)(=O)n2nc(OC(=O)c3ccco3)cc2N)cc1	none
Cc1ccc2c(c1)-c1cc(C)nn1C(c1sccc1C)N2 (stereo not drawn)	RAM network inh 10
Cc1nn(-c2c(Cl)cc(Cl)cc2Cl)c(=O)c2ccccc12	Yeast lifespan up 49
O=S(=O)(NC1CC2CCC1C2)c1ccc(Br)s1 (stereo not drawn)	Yeast growth inh 98
O=C(COc1ccc(Br)cc1Cl)NC(=O)NCc1ccccc1	RAM network inh 8.8
CN(C)/C=C(/C(=O)c1ccc(Cl)cc1Cl)S(=O)(=O)c1ccccc1	none
Cn1c(=O)c(C(=O)c2ccccc2)nc2ccccc21	none
N#Cc1ccc(-c2ccc(OCC(=O)NCCc3ccccc3)cc2)cc1	Yeast lifespan up 46
CCCn1c(C)cc(C(=O)COc2ncnc3sccc23)c1C	Yeast lifespan up 49
CCC1(C)Cc2c(sc3nc(NN)n(C)c(=O)c23)CO1 (stereo not drawn)	none
CC(C)Cc1nnc(NS(=O)(=O)c2ccc(Cl)cc2)s1	Yeast lifespan up 26
O=C1c2cc([N+](=O)[O-])cc3cc([N+](=O)[O-])cc(c23)C(=O)N1c1ccccn1	Yeast lifespan up 32
O=C(CSc1nnc(SCc2ccccc2)s1)N/N=C/c1c(Cl)cccc1Cl	RAM network inh 10
O=C(NCc1cccnc1)C(=O)Nc1ccc2c(c1)OCO2	none (no result: Yeast growth inh, Yeast lifespan up, SDO1 yeast rescue)
COc1cc(OC)cc(-c2nnc(Nc3nc4c(F)cccc4s3)o2)c1	none
Cc1cc(C)cc(-c2nc(-c3ccncc3)no2)c1	none
